# NALP1 inh = NALP1 inhibition; S. cerevisiae NALP1/ASC/caspase-1 growth, X-gal OD620, 72 h; inhibition, % at 10 µM; actives 0.61% (n = 280,000); in the data active means inhibition mostly above about 24%, no sharp cut-off; inactive means mostly below about 32%
# ALR inh = human ALR oxidase inhibition via reduced H2O2 | purified ALR, DTT oxidation, H2O2 HRP-luminol luminescence | inhibition, % (test concentration not listed) | actives 3.8% (n = 290,000) | AID 485317;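 active means mean replicate inhibition above about 79%, with every replicate also reaching it, limit read from the data; inconclusive means only one of the two criteria met; inactive means mean below limit and not every replicate reaching it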
# PolyA inh = inhibitors of polyadenylation in S. cerevisiae; S. cerevisiae SKY197-pL101 polyadenylation reporter, beta-gal luminescence; efflux-impaired pdr1/pdr3 knockout yeast; score 100 = 6 SD above DMSO; activity score, % at 12 µM; actives 0.02% (n = 300,000); AID 1875;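 active means lowest replicate activity score at least 50, where 100 means six control SD above control mean; inconclusive means lowest score under 50 but half or more replicates reach 50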;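 further: yeast exposed to compound for 9 h at 30 °C; higher score means more reporter readthrough which indicates perturbed polyadenylation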
# Arr AP2 block = inhibitors of human beta-arrestin and AP2 interaction. FITC-arrestin peptide / GST-AP2 beads, flow cytometry; AP2 beta2 appendage carries R879A mutation. inhibition, % at 10 µM. actives 0.31% (n = 340,000);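 active means inhibition above a set limit, near 3 SD of compounds lacking own fluorescence, cut at about 54% in these data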;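 further: plate controls were DMSO wells for no effect and 5 µM unlabelled arrestin peptide for full effect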
#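 System: GST-tagged AP2 beta2-adaptin appendage (R879A) on 4 µm glutathione beads / Reagent: FITC-arrestin peptide, 50 nM / Detection: HyperCyt-sampled flow cytometry, FL1 channel, ex 488/em 535 nm / Timing: 12 min plus 1 h, RT / Buffer or medium: PBS plus Tween 20 (0.05%) and BSA (0.1%)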
# NLRP3 yeast inh = inhibitors of NALP3 inflammasome in yeast | Yeast reconstituted NLRP3/ASC/caspase-1, beta-gal luminescence, 24 h | inhibition, % at 10 µM | AID 2825 | actives 0.39% (n = 330,000);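 active means inhibition of 50% or more; inactive means inhibition below 50%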;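 further: plate controls were induced DMSO wells for no effect and uninduced yeast grown without galactose for full effect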
# Pemphigus Ab inh = inhibitors of pemphigus antibody binding to human desmoglein-3 | P32926 | DSG3-coupled beads, scFv-anti-DSG3-GFP binding, flow cytometry; hits give low values | binding (percent of control), % at 10 µM | actives 0.48% (n = 310,000) | AID 588358;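 active means binding more than 3 SD below its plate's average and above zero; inconclusive means below that plate limit but binding exactly zero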;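 further: hits lower antibody fragment binding to DSG3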
# The depositor's hits bear a star; ? = inconclusive; nt = no result shown. Rows were chosen to be rich in hits. Some 4.6% of all compounds tested hit in one or more screens of this group.
SMILES,NALP1 inh,ALR inh,PolyA inh,Arr AP2 block,NLRP3 yeast inh,Pemphigus Ab inh
Oc1cc(O)c2c(c1)O[C@H](c1ccc(O)c(O)c1)[C@@H](O)C2,-7,95*,9,4,14,110
COc1cc2ccc(=O)oc2cc1O,nt,98*,nt,-1,-14,nt
Cc1cc(NC(=O)CSc2nc3c(c(=O)n2-c2ccccc2)SC(C)C3)no1 (configuration not stated),28,8,-7,0,14,105
COC(=O)C[C@H]1C=C[C@@H](C(C(=O)OC)C(=O)OC)CN1C(C)=O,nt,nt,nt,-5,nt,98
COc1cc(/C=N/Nc2nc(=O)[nH]nc2C)ccc1O,-39,100*,?,36,-20,94
CCOc1ccc(N2C(=O)CC(N)C2=O)cc1 (configuration not stated),94*,65,nt,5,30,96
Cc1ccccc1CSCc1ccc(C(=O)NCCCN2CCOCC2)o1,3,98*,-1,0,11,97
O=C(c1ccccc1)c1c2c(cc3sc4ccccc4[n+]13)-c1cccc3cccc-2c13,58*,-21,nt,34,nt,135
COc1cc(C)c(CNc2ccc(OC)c(OC)c2)cc1C,6,82*,-12,nt,nt,nt
CCn1c(C(C#N)/C(=N\S(=O)(=O)c2cccs2)c2ccccc2)nc2ccccc21 (configuration not stated),16,9,-11,14,18,74*
O=C(c1nnsc1S(=O)c1ccc(Cl)cc1)N1CCOCC1 (configuration not stated),67*,nt,4,6,14,95
COc1ccc(C(=O)Nc2cc(C)c3c(=O)oc4ccccc4c3n2)cc1,22,1,7,9,12,-3.5*
CCS(=O)(=O)Nc1ccc(-c2cc(-c3ccccc3)c3cc(C)ccc3n2)cc1,36,89*,5,0,nt,97
N#CCC(=O)Nc1ccc(C(=O)NCc2ccccn2)cc1,1,99*,-6,30,6,101
CCOC(=O)c1cc(-c2cccc([N+](=O)[O-])c2)n[nH]1,30*,1,-16,46,23,nt
CNC(=O)C[C@H]1C(=O)N(c2ccccc2)C[C@@H]1C,nt,nt,nt,nt,nt,108
CCN(CC(=O)Nc1c(F)cccc1F)C(=O)c1ccc2c(c1)S(=O)(=O)N=C1CCCCCN12,nt,6,-3,-7,15,110
CC1C/C(=N/NC(=O)c2ccc(CSc3nc4ccccc4[nH]3)cc2)CC(C)(C)C1 (configuration not stated),23,-47,-10,13,-16,112
C=CCn1c(-c2cccc(OCC)c2)n[nH]c1=S,-6,48,-10,2,16,91
CCN(CC)CCCn1c2c(c(SCC(=O)Nc3ccc(OC(F)(F)F)cc3)nc1=O)CCC2,nt,-395,-6,-1,18,101
Cc1ccc2cc(CCNC(=O)C3CCCCC3)c(=O)[nH]c2c1C,18,-6,2,-8,22,96
O=C(COc1ccc(F)cc1Br)Nc1ccccc1N1CCOCC1,nt,nt,nt,9,11,114
Cc1ccc(S(=O)(=O)NCc2ccc3c(c2)cc(C)n3C)cc1,32,-3,-18,27,23,71*
CCn1c(SCc2nc(-c3ccccc3)no2)nnc1-c1ccco1,17,-12,-37,-2,11,98
CC1CCN(S(=O)(=O)c2ccc3c(c2)c(=O)c(C(=O)NCc2ccco2)cn3C)CC1,13,3,23,-10,4,107
SMILES,NALP1 inh,ALR inh,PolyA inh,Arr AP2 block,NLRP3 yeast inh,Pemphigus Ab inh
Cc1ccc(S(=O)(=O)c2ccc([N+](=O)[O-])cn2)cc1,35*,89*,-10,-13,-31,117
O=c1cc(-c2ccc(F)cc2)oc2ccccc12,nt,-6,4,-18,17,97
Cc1ccc(-c2ccc(CCC(=O)O)n2NC(=O)c2ccco2)cc1,0,92*,-10,-10,8,107
Cn1c(SCC(=O)NC2CC2)nnc1C(F)(F)F,17,0,24,-22,8,103
CN1CN(C)c2cccc3cccc1c23,-54,98*,13,45,7,106
Cc1ccc(C(=O)Nc2ccccc2N2CCCCC2)o1,8,16,-29,14,12,nt
CCc1nc(SCC(=O)Nc2ccc(N(C)C)cc2)n[nH]1,nt,98*,7,-1,8,97
O=C(c1cc(-c2ccc(Cl)cc2)on1)N1CCOCC1,9,-2,5,7,2,121
N#Cc1c(N)c(C(=O)c2ccccc2)n2c1CCC2,37,92*,7,-4,7,103
COc1cc(NS(=O)(=O)c2ccc(NC(=S)NC(=O)c3ccc(F)cc3)cc2)nc(OC)n1,-17,34,18,-6,-5,120
CN(CCc1ccccc1)C(=O)c1cccc(NC(=O)Cc2cccc(NC(=O)C3CCN(C(=O)c4ccccc4)CC3)c2)c1,nt,nt,nt,7,nt,105
COc1ccc(C(=O)Nc2ccc(N3CCCC3)cc2)cc1,-11,20,-14,29,22,147
CC(=O)NS(=O)(=O)c1ccc(NC(=O)c2cc(-c3ccc(C)cc3)nc3ccccc23)cc1,18,98*,12,2,5,100
COc1ccc(C(=O)Nc2ccc(N3CCCC3)cc2)cc1OC,4,99*,-3,10,28,100
CN1/C(=C\C=C2/SC(=S)N(CC(=O)O)C2=O)C(C)(C)c2ccccc21,6,98*,-33,-18,34,117
COC(=O)c1ccccc1NC(=O)CSc1n[nH]c(-c2cccnc2)n1,33*,1,1,1,11,99
COc1cc(C2Nc3ccc4ccccc4c3C3=C2C(=O)CC(C)(C)C3)ccc1OC(C)C(=O)O (configuration not stated),9,-64,15,0,15,100
OC[C@@H](O)[C@H](O)C(/C=N/Nc1ccccc1)=N\Nc1ccccc1,nt,99*,12,-12,25,nt
CC[n+]1c(/C=C(\C)Nc2ccccc2)sc2ccccc21,40,89*,nt,16,nt,127
Cc1ccc(/C=N/Nc2cccc3cccnc23)c(O)c1,2,-1,-22,25,31,95
COc1cc([C@@H]2OC[C@@H]3[C@H]2CO[C@@H]3c2ccc3c(c2)OCO3)ccc1O,nt,13,nt,26,-7,102
CCOC(=S)SCC(=O)Nc1nccs1,-31,88*,-4,-17,-25,nt

# High-throughput results: PubChem BioAssay, several laboratories
